Data set [1] relates to Mus musculus. Briefly: Toxicity in BALB/c nu/nu mouse xenografted with human DMS53 cells assessed as change in body weight at 6 mg/kg, iv administered for 5 days a week measured after 21 days. It counts as organism-based, DMS-53. Also noted: dose 6 mg/kg, route intravenous. The following applies: in vivo, 504 h. In short, it runs like this: (§1)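 DMS-53 xenografts in nude mice; dosing started at 100 mm3 tumor volume. Agents given iv via tail vein, 5 days/week for 21 days, vehicle 30% propylene glycol/saline, vehicle-treated controls. Mice sacrificed day 21. Body and organ weights and hematological indices recorded. Spleen, kidney, liver, heart, lungs and brain were stained with H&E, Perls' and Gomori Trichrome and read by an independent veterinary pathologist.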

The subject of data set [2] is Mus musculus. Put plainly: Toxicity in BALB/c nu/nu mouse xenografted with human DMS53 cells assessed as change in hematopoetic cells in splenic red pulp at 6 mg/kg, iv administered for 5 days a week measured after 21 days by hematoxylin and eosin staining method. It counts as organism-based, DMS-53. Also noted: dose 6 mg/kg, route intravenous. The following applies: in vivo, 504 h. The gist of the method: as §1
In general terms: Xenograft models place foreign cells or tissue in a host animal.

Data set [3] relates to Mus musculus. Put plainly: Toxicity in BALB/c nu/nu mouse xenografted with human DMS53 cells assessed as change in reticulocyte count at 6 mg/kg, iv administered for 5 days a week measured after 21 days. The following applies: in vivo, 504 h. Also noted: dose 6 mg/kg, route intravenous. The class given is organism-based, DMS-53. The gist of the method:
(§2)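 Nude mice carrying DMS-53 xenografts (treatment from 100 mm3) received iv tail-vein doses in 30% propylene glycol/saline, 5 days/week for 21 days. Hematological indices (RBC, hemoglobin, hematocrit, reticulocytes, WBC, platelets) were then compared with vehicle controls.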

Data set [4] has as its system Mus musculus. Briefly: Toxicity in BALB/c nu/nu mouse xenografted with human DMS53 cells assessed as change in spleen weight at 7.5 mg/kg, po administered for 3 times a week measured after 20 days. The following applies: in vivo, 480 h. Also noted: dose 7.5 mg/kg, route oral. It counts as organism-based, DMS-53. In short, it runs like this:
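DMS-53 xenograft nude mice were gavaged 3 times/week in 30% propylene glycol/saline vehicle for 20 days and then sacrificed. Organ weights and histology of spleen, kidney, liver, heart, lungs and brain were compared with vehicle controls. n = 6-11 mice/condition.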

The subject of data set [5] is Mus musculus. Put plainly: Toxicity in BALB/c nu/nu mouse xenografted with human DMS53 cells assessed as change in reticulocyte count at 3 mg/kg, iv administered for 5 days a week measured after 21 days. The following applies: in vivo, 504 h. Also noted: dose 3 mg/kg, route intravenous. It counts as organism-based, DMS-53. In short, it runs like this: as §2
Data set [6] deals with Mus musculus. Put plainly: Toxicity in BALB/c nu/nu mouse xenografted with human DMS53 cells assessed as change in organ weight at 3 mg/kg, iv administered for 5 days a week measured after 21 days. The class given is organism-based, DMS-53. Also noted: dose 3 mg/kg, route intravenous. The following applies: in vivo, 504 h. In short, it runs like this:
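DMS-53 xenograft-bearing nude mice, treatment started at 100 mm3 tumour volume: iv tail-vein dosing in 30% propylene glycol/saline, 5 days/week for 21 days. Organs were weighed at sacrifice and compared with vehicle-control mice.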

Data set [7] concerns Mus musculus. Briefly: Toxicity in BALB/c nu/nu mouse xenografted with human DMS53 cells assessed as change in lung weight at 10 mg/kg, po administered for 3 times a week measured after 20 days. The class given is organism-based, DMS-53. Also noted: dose 10 mg/kg, route oral. The following applies: in vivo, 480 h. The gist of the method: (§3)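 Nude mice bearing DMS-53 xenografts gavaged 3 times/week for 20 days, vehicle 30% propylene glycol/saline, vehicle controls, n = 6-11 mice/condition. Sacrifice on day 20. Organ weights and hematological indices recorded. Spleen, kidney, liver, heart, lungs and brain examined histologically, hearts stained with Gomori Trichrome for fibrosis.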

Data set [8] deals with Mus musculus. Put plainly: Toxicity in BALB/c nu/nu mouse xenografted with human DMS53 cells assessed as hepatocellular necrosis at 0.75 mg/kg, iv administered for 5 days a week measured after 21 days by hematoxylin and eosin staining method. It counts as organism-based, DMS-53. Also noted: dose 0.75 mg/kg, route intravenous. The following applies: in vivo, 504 h. In short, it runs like this: (§4)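 Nude mice with DMS-53 xenografts dosed by tail-vein iv injection in 30% propylene glycol/saline, starting at 100 mm3 tumour volume, 5 days/week for 21 days. Spleen, kidney, liver, heart, lungs and brain were stained with H&E, Perls' (Fe loading) and Gomori Trichrome (fibrosis) by standard methods, and an independent veterinary pathologist examined them.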

Data set [9] has as its system Mus musculus. Briefly: Toxicity in BALB/c nu/nu mouse xenografted with human DMS53 cells assessed as hepatocellular necrosis at 6 mg/kg, iv administered for 5 days a week measured after 21 days by hematoxylin and eosin staining method. It counts as organism-based, DMS-53. Also noted: dose 6 mg/kg, route intravenous. The following applies: in vivo, 504 h. In short, it runs like this: as §4

The subject of data set [10] is Mus musculus. Briefly: Toxicity in BALB/c nu/nu mouse xenografted with human DMS53 cells assessed as hepatocellular fibrosis at 6 mg/kg, iv administered for 5 days a week measured after 21 days by hematoxylin and eosin staining method. It counts as organism-based, DMS-53. Also noted: dose 6 mg/kg, route intravenous. The following applies: in vivo, 504 h. The gist of the method:
as §4

For data set [11], the system named is Mus musculus. Put plainly: Toxicity in BALB/c nu/nu mouse xenografted with human DMS53 cells assessed as vacuolation at 6 mg/kg, iv administered for 5 days a week measured after 21 days by hematoxylin and eosin staining method. The class given is organism-based, DMS-53. Also noted: dose 6 mg/kg, route intravenous. The following applies: in vivo, 504 h. The gist of the method:
as §4

The test system of data set [12] is Mus musculus. Put plainly: Toxicity in BALB/c nu/nu mouse xenografted with human DMS53 cells assessed as cardiac fibrosis at 6 mg/kg, iv administered for 5 days a week measured after 21 days by […]. The class given is organism-based, Heart, DMS-53. Also noted: dose 6 mg/kg, route intravenous. The following applies: in vivo, 504 h. The gist of the method:
(§5)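 DMS-53 xenograft nude mice given agents iv by tail vein 5 days/week in 30% propylene glycol/saline for 21 days. At sacrifice, heart sections were stained with Gomori Trichrome to detect fibrosis. Spleen, kidney, liver, heart, lungs and brain were also stained with H&E and Perls' and examined by an independent veterinary pathologist.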

Data set [13] relates to Mus musculus. Briefly: Toxicity in BALB/c nu/nu mouse xenografted with human DMS53 cells assessed as change in hemoglobin level at 3 mg/kg, iv administered for 5 days a week measured after 21 days. It counts as organism-based, DMS-53. Also noted: dose 3 mg/kg, route intravenous. The following applies: in vivo, 504 h. The gist of the method: as §1
Data set [14] has as its system Mus musculus. Briefly: Toxicity in BALB/c nu/nu mouse xenografted with human DMS53 cells assessed as change in platelet count at 6 mg/kg, iv administered for 5 days a week measured after 21 days. It counts as organism-based, DMS-53. Also noted: dose 6 mg/kg, route intravenous. The following applies: in vivo, 504 h. In short, it runs like this:
as §2

The subject of data set [15] is Mus musculus. Briefly: Toxicity in BALB/c nu/nu mouse xenografted with human DMS53 cells assessed as change in body weight at 8 mg/kg, iv administered for 5 days a week measured after 21 days. It counts as organism-based, DMS-53. Also noted: dose 8 mg/kg, route intravenous. The following applies: in vivo, 504 h. The gist of the method: as §1
Data set [16] relates to Mus musculus. Put plainly: Toxicity in BALB/c nu/nu mouse xenografted with human DMS53 cells assessed as change in lung weight at 20 mg/kg, po administered for 3 times a week measured after 20 days. The class given is organism-based, DMS-53. Also noted: dose 20 mg/kg, route oral. The following applies: in vivo, 480 h. The gist of the method:
as §3

Data set [17] relates to Mus musculus. Briefly: Toxicity in BALB/c nu/nu mouse xenografted with human DMS53 cells assessed as hepatocellular necrosis at 4 mg/kg, iv administered for 5 days a week measured after 21 days by hematoxylin and eosin staining method. The class given is organism-based, DMS-53. The following applies: in vivo, 504 h. Also noted: dose 4 mg/kg, route intravenous. The gist of the method:
as §4

For data set [18], the system named is Mus musculus. Briefly: Toxicity in BALB/c nu/nu mouse xenografted with human DMS53 cells assessed as change in heart weight at 20 mg/kg, po administered for 3 times a week measured after 20 days. Also noted: dose 20 mg/kg, route oral. The class given is organism-based, DMS-53. The following applies: in vivo, 480 h. In short, it runs like this: as §3
Data set [19] relates to Mus musculus. Briefly: Toxicity in BALB/c nu/nu mouse xenografted with human DMS53 cells assessed as hepatocellular fibrosis at 8 mg/kg, iv administered for 5 days a week measured after 21 days by hematoxylin and eosin staining method. The following applies: in vivo, 504 h. The class given is organism-based, DMS-53. Also noted: dose 8 mg/kg, route intravenous. In short, it runs like this:
as §4

The test system of data set [20] is Mus musculus. Briefly: Toxicity in BALB/c nu/nu mouse xenografted with human DMS53 cells assessed as change in platelet count at 4 mg/kg, iv administered for 5 days a week measured after 21 days. The class given is organism-based, DMS-53. Also noted: dose 4 mg/kg, route intravenous. The following applies: in vivo, 504 h. The gist of the method:
as §2

The subject of data set [21] is Mus musculus. Briefly: Toxicity in BALB/c nu/nu mouse xenografted with human DMS53 cells assessed as cardiac fibrosis at 4 mg/kg, iv administered for 5 days a week measured after 21 days by […]. It counts as organism-based, Heart, DMS-53. Also noted: dose 4 mg/kg, route intravenous. The following applies: in vivo, 504 h. In short, it runs like this:
as §5

In data set [22] the test system is Mus musculus. Put plainly: Cardiotoxicity in BALB/c nu/nu mouse xenografted with human DMS53 cells at 4 mg/kg, iv administered for 5 days a week measured after 21 days. It counts as toxicity, organism-based, DMS-53. Also noted: dose 4 mg/kg, route intravenous. The following applies: in vivo, 504 h. The gist of the method:
as §5

Data set [23] has as its system Mus musculus. Briefly: Toxicity in BALB/c nu/nu mouse xenografted with human DMS53 cells assessed as change in body weight at 4 mg/kg, iv administered for 5 days a week measured after 21 days. The class given is organism-based, DMS-53. Also noted: dose 4 mg/kg, route intravenous. The following applies: in vivo, 504 h. In short, it runs like this:
as §1

Data set [24] relates to Mus musculus. Put plainly: Toxicity in BALB/c nu/nu mouse xenografted with human DMS53 cells assessed as change in hematopoetic cells in splenic red pulp at 4 mg/kg, iv administered for 5 days a week measured after 21 days by hematoxylin and eosin staining method. The following applies: in vivo, 504 h. Also noted: dose 4 mg/kg, route intravenous. It counts as organism-based, DMS-53. The gist of the method: as §1

In the case of `CCN(C)C(=S)NN=C(c1ccccn1)c1ccccn1.Cl`, the Activity entry in the data set with Mus musculus [1] is “Non-toxic”; in the data set with Mus musculus [2], “Non-toxic”; in the data set with Mus musculus [3] it was “Toxic”; in the data set with Mus musculus [4] it was “Toxic”; with Mus musculus [5] it was “Non-toxic”; in the data set on Mus musculus [6], “Toxic”. Moreover, the Activity entry in the data set on Mus musculus [7] is “Toxic”; in the data set with Mus musculus [8], “Non-toxic”; with Mus musculus [9], “Non-toxic”; in the data set with Mus musculus [10], “Non-toxic”; in the data set with Mus musculus [11], “Toxic”; in the data set on Mus musculus [12] it was “Non-toxic”. Also, the Activity result in the data set with Mus musculus [13] and in the data set with Mus musculus [14] was “Non-toxic” each time.
With `CN(C(=S)NN=C(c1ccccn1)c1ccccn1)C1CCCCC1.Cl`, the Activity result is “Non-toxic” in the data set with Mus musculus [15]; “Non-toxic” in the data set with Mus musculus [16]; “Non-toxic” with Mus musculus [17]; “Non-toxic” in the data set with Mus musculus [18]; “Non-toxic” with Mus musculus [19]; “Toxic” in the data set on Mus musculus [20]. Besides, the Activity entry in the data set with Mus musculus [21], with Mus musculus [22], in the data set on Mus musculus [23] and in the data set with Mus musculus [24] was “Non-toxic” in each case.

These data come from ChEMBL document CHEMBL2203173 (J Med Chem, 2012).
